Measurements: ChEMBL document CHEMBL5252513, “Identification of a Benzoisoxazoloazepine Inhibitor (CPI-0610) of the Bromodomain and Extra-Terminal (BET) Family as a Candidate for Human Clinical Trials” (J Med Chem, 2016)
Calls of active or inactive are those of the source. No cut-off for these calls is given here.

Assays:
[1] = Unbound AUC in rat at 5 mg/kg,po; assay type: ADME, organism-based; details: in vivo
[2] = Protein binding in human plasma; assay type: ADME, cell-free; details: read-out: PPB (converted)
[3] = Intrinsic clearance in dog liver microsomes; assay type: ADME, Canis lupus familiaris, Microsome; details: read-out: CLH
[4] = Protein binding in rat plasma; assay type: ADME, cell-free; details: read-out: PPB (converted)
[5] = system: MV4-11; assay: Antitumor activity against human MV4-11 cells xenografted in BALB/c mouse assessed as complete tumor growth inhibition at 10 mg/kg,sc BID in presence of doxorubicin at 2 mg/kg,iv BIW for 28 days; assay type: functional, organism-based; details: time 28.0 day
[6] = Initial unbound plasma concentration in human patient with progression lymphoma at 300 mg,po QD and measured after 24 hrs; assay type: ADME; details: in vivo
[7] = system: MV4-11; assay: In vivo inhibition of BRD4 in human MV4-11 cells xenografted in BALB/c mouse assessed as reduction in cellular MYC mRNA expression level in plasma at 15 mg/kg,sc BID and measured for 8 to 12 hrs by PCR anlaysis; assay type: functional, organism-based; details: time 8-12 hrs
Procedure, shortened: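 Pharmacodynamic study in MV-4-11 AML mouse xenograft. Dosing was 15 mg/kg subcutaneous twice daily. At 4, 8 and 12 h after the second dose, MYC mRNA was measured against vehicle, and compound levels were measured in plasma and tumor. Free plasma concentration was estimated alongside total levels.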

[8] = Initial plasma concentration in human patient with progression lymphoma at 300 mg,po QD and measured after 24 hrs; assay type: ADME; details: read-out: C0
Procedure, shortened: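 Trough plasma concentration taken as concentration at 24 h after oral dosing, 300 mg cohort, patients with hematologic malignancies.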

[9] = system: MV4-11; assay: Antitumor activity against human MV4-11 cells xenografted in BALB/c mouse assessed as tumor growth inhibition at 30 mg/kg,po QD for 28 days; assay type: functional; details: MV4-11, 672 h, time 28 day, read-out: TGI
Procedure, shortened: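 Single-agent efficacy in MV-4-11 AML mouse xenograft. Tumor volume (mm3) and percent body-weight change were tracked over the treatment days.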

[10] = Tmax in rat at 5 mg/kg,po; assay type: ADME, organism-based; details: in vivo
[11] = Toxicity in dog assessed as hypocellularity of bone marrow with associated anemia and thrombocytopenia at 2 to 6 mg/kg,po QD consecutive for 14 days followed by 2 weeks recovery period; assay type: organism-based, Canis lupus familiaris; details: in vivo, 336 h, dose 2-6 mg/kg, time 14 day
Procedure, shortened: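 Oral suspension given once daily for 14 consecutive days (rat 2, 6, 20 mg/kg; dog 2, 4, 6 mg/kg) in dose range-finding and GLP repeat-dose studies, GLP arms with an added 2-week recovery period; histopathology and clinical pathology findings recorded.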

[12] = Unbound AUC in dog at 2.5 mg/kg,po; assay type: ADME, organism-based, Canis lupus familiaris; details: in vivo
[13] = Total clearance in dog at 0.5 mg/kg,iv; assay type: ADME, organism-based, Canis lupus familiaris; details: in vivo
[14] = Cmax in rat at 5 mg/kg,po; assay type: ADME, organism-based; set-up: dose 5 mg/kg, route po; details: in vivo
[15] = target: T1, Bromodomain-containing protein 9 (Homo sapiens, UniProt Q9H8M2); assay: Binding affinity to BRD9 bromodomain (unknown origin) incubated for 60 mins by TR-FRET assay
T1 sequence (Q9H8M2 whole entry): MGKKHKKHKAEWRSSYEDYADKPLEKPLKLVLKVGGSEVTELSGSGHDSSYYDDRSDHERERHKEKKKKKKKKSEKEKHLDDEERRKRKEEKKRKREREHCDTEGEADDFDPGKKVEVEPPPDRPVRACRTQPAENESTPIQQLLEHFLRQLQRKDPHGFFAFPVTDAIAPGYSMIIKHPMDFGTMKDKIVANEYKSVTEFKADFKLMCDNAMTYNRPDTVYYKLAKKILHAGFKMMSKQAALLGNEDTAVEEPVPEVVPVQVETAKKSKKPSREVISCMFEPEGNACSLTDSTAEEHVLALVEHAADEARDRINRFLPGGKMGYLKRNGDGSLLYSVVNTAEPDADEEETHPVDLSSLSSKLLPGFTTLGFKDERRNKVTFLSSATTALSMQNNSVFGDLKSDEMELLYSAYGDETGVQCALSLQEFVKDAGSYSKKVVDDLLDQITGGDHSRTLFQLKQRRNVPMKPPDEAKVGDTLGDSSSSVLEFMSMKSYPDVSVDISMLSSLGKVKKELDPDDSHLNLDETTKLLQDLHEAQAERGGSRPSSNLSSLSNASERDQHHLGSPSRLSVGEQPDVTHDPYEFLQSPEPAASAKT

fAUC [1]: 0.64 µM·h
fraction unbound [2]: 0.05
predicted hepatic clearance [3]: 20 mL/min/kg
fraction unbound [4]: 0.07
C0(unbound) [6]: 11 nM
concentration at 24 h [8]: 220 nM
Tmax [10]: 1.2 h
fAUC [12]: 1.1 µM·h
clearance [13]: 1.83 mL/min/kg
Cmax [14]: 1800 nM
IC50 [15]: > 80 µM
Structure (SMILES): Cc1noc2c1-c1ccccc1C(c1ccc(Cl)cc1)=N[C@H]2CC(N)=O [PELABRESIB]
Activity [5]: Active
inhibition [7]: inactive
inhibition in vivo at 30 mg/kg [9]: 41%
Activity [11]: Toxic
